Published values gathered from unrelated publications.
Lines come from different studies, so protocols differ.
Target: Discoidin domain-containing receptor 2 (DDR2, Homo sapiens, UniProt Q16832)

| SMILES | effect on | mode | technique | concentration | endpoint | result |
| --- | --- | --- | --- | --- | --- | --- |
| COc1cc(Nc2cnc(C#N)c(O[C@H](C)CN(C)C)n2)ncc1-c1cnn(C)c1 | enzyme activity | inhibitor | radiometric | 1 µM | remaining activity | 95% |
| O=C(Nc1ccc(Oc2ccc(F)cc2)cc1)N1CCc2ncccc2[C@H]1c1ccc(F)cc1 | cell-free assay |  | competition with immobilised ligand | 1 µM | remaining binding | 100% |
| Cc1ccc(C(=O)NCc2ccsc2)cc1C#Cc1cn(C(C)C)c2ncnc(N)c12 | enzyme activity | inhibitor |  | 1 µM | activity vs control | 4% |
| CCN(CC)CCNC(=O)c1c(C)[nH]c(/C=C2\C(=O)Nc3ccc(F)cc32)c1C | enzyme activity | inhibitor |  | 10 µM | inhibition | 31% |
| COc1cc2c(N3CCN(C(=O)Nc4ccc(OC(C)C)cc4)CC3)ncnc2cc1OCCCN1CCCCC1 | cell-free assay |  |  | 0.5 µM | remaining signal | 102% |
| CCCOc1ccc(OC)c(F)c1C(=O)c1ccc(C(=O)N[C@@H]2CNC[C@H]2NC(=O)c2ccc3[nH]ncc3c2)cc1 | enzyme activity | inhibitor |  | 10 µM | remaining activity | 103% |
| O=C1NC(=O)c2cc(Nc3ccc(F)cc3)c(Nc3ccc(F)cc3)cc21 | cell-free assay |  |  | 0.5 µM | remaining signal | 99.6% |
| O=C(NCc1ncc(C(F)(F)F)cc1Cl)c1ccc2c(c1)C1(CCS(=O)(=O)CC1)[C@H](C1CC1)N2S(=O)(=O)c1ccc(F)cc1 | cell-free assay |  | competition with immobilised ligand | 1 µM | remaining binding | 78% |
| Cc1ccc(NC(=O)c2ccc(C)c(C(F)(F)F)c2)cc1C#Cc1nn(C2CCC(O)CC2)c2ncnc(N)c12 (stereo not drawn) | cell-free assay |  |  | 10 µM | remaining signal | 16% |
| CS(=O)(=O)N1CCCC(NC(=O)[C@H](CCC2CCCCC2)NC(=O)c2ccc(CNC(=O)c3cnc4ccccn34)cc2)C1 (stereo partly drawn) | cell-free assay |  | competition with immobilised ligand | 0.1 µM | remaining binding | 0% |
| Cc1[nH]c(/C=C2\C(=O)Nc3ccc(F)cc32)c(C)c1C(=O)N[C@H]1CCN(C(=O)N(C)C)C1 | enzyme activity | inhibitor |  | 0.1 µM | remaining activity | 113% |
| CCCS(=O)(=O)Nc1ccc(F)c(C(=O)c2c[nH]c3ncc(-c4ccc(Cl)cc4)cc23)c1F | enzyme activity | inhibitor |  | 1 µM | inhibition | < 10% |
| Nc1ncnc2occ(-c3ccc(NC(=O)Nc4cc(C(F)(F)F)ccc4F)cc3)c12 | cell-free assay |  |  | 20 µM | remaining signal | 1.4% |
| O=C(Nc1cnn(-c2csc(C(=O)NC3COC3)c2)c1)Nc1c(F)cccc1Cl | enzyme activity | inhibitor |  | 5 µM | remaining activity | 96.6% |
| C=CC(=O)Nc1cc(Nc2nccc(Nc3cc(Cl)c(F)cc3C(C)(C)O)n2)c(OC)cc1N1CC[C@@H](N(C)C)C1 | enzyme activity | inhibitor |  | 1 µM | inhibition | 1% |
| CC(C)(C)c1nc2c(s1)c1nc(N)ncc1c1ccc(NS(=O)(=O)c3c(F)cccc3F)c(F)c12 | enzyme activity | inhibitor | radiometric | 1 µM | remaining activity | 69% |
| CNC(=O)Nc1ccc2c(c1)CC[C@@]21OC(=O)N(CC(=O)N(Cc2ccc(F)cc2)[C@@H](C)C(F)(F)F)C1=O | cell-free assay |  | competition with immobilised ligand | 1 µM | remaining binding | 75% |
| CCN(CC)CCNC(=O)c1c(C)[nH]c(/C=C2\C(=O)Nc3ccc(F)cc32)c1C | enzyme activity | inhibitor |  | 0.1 µM | remaining activity | 101% |
| CO[C@H]1CC[C@H](CNc2ccc(S(=O)(=O)NC(=O)c3ccc(N4CCN(CC5=C(c6ccc(Cl)cc6)CC(C)(C)CC5)CC4)cc3Oc3cnc4[nH]ccc4c3)cc2[N+](=O)[O-])CC1 | cell-free assay |  | competition with immobilised ligand | 1 µM | remaining binding | 100% |
| CNC(=O)c1cc(Oc2ccc(NC(=O)Nc3ccc(Cl)c(C(F)(F)F)c3)cc2)ccn1 | enzyme activity | inhibitor |  | 0.3 µM | inhibition | 108% |
| Cc1cc(NC(=O)c2cccc(S(F)(F)(F)(F)F)c2)cc(-n2ccn3nc(-c4cccnc4)cc23)c1 | cell-free assay |  | competition with immobilised ligand | 1 µM | remaining binding | 18.2% |
| CCN(CC)c1ccc(C2=NNC(=O)CC2C)cc1[N+](=O)[O-] (stereo not drawn) | enzyme activity | inhibitor |  | 10 µM | remaining activity | 100% |
| Cc1noc([C@H]2C[C@@H](c3ccc(C(F)(F)F)cc3)CN(C(=O)N3CCS(=O)(=O)C3)C2)n1 | cell-free assay |  | competition with immobilised ligand | 1 µM | remaining binding | 74% |
| Cc1cnc(NC2CCOCC2)nc1-n1cnc(C(=O)NC(CN)c2cc(F)cc(Cl)c2)c1 (stereo not drawn) | enzyme activity | inhibitor | radiometric | 1 µM | remaining activity | 102% |
